Source: PubChem BioAssay (The Scripps Research Institute Molecular Screening Center)
OXTR potentiate = potentiators of human oxytocin receptor. activation, % at 3 µM. CHO-OTR cells, Fluo-8 calcium fluorescence, potentiator mode; 0% = oxytocin EC15, 100% = EC100. 320,000 tested, 0.061% active. P30559;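 active means activation above that plate's cutoff, the mean activation of tested compounds plus 3 SD, cut at about 6.6% in these data, passing the limit was not always enough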
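Material: human OTR in CHO cells. Compound: 3.0 µM, one dose. Timing: compound 6 min at room temperature before oxytocin, 100 s read. Evaluation: % activation of max/min ratio relative to oxytocin controls. Replication: single well per compound, singlicate. Signal: Fluo-8 calcium dye fluorescence.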
V1R ag counter = counter-screen for oxytocin receptor agonists: human V1a receptor agonists; 320,000 tested, 0.25% active; CHO-V1R cells, Fluo-8 calcium fluorescence, agonist mode; 0% DMSO, 100% 3 nM vasopressin; activation, % at 3 µM;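 active means activation above the mean activation of all tested compounds plus 3 SD, per screening run, cut at about 20% in these data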;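 further: signal is peak over basal fluorescence ratio across a 100 second FLIPR read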
TRPML3 ag = activates the human TRPML3 channel; Q8TDD5; HEK293 TRPML3-YFP, Fluo-8 calcium fluorescence; 100% = the carbachol control signal; activation, % at 3 µM; 220,000 tested, 0.29% active; AID 1448;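 active means activation above its plate's cutoff, the mean activation of the plate's test wells plus 3 SD, cut at about 12% in these data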
Target sequence (Q8TDD5 whole entry, looked up): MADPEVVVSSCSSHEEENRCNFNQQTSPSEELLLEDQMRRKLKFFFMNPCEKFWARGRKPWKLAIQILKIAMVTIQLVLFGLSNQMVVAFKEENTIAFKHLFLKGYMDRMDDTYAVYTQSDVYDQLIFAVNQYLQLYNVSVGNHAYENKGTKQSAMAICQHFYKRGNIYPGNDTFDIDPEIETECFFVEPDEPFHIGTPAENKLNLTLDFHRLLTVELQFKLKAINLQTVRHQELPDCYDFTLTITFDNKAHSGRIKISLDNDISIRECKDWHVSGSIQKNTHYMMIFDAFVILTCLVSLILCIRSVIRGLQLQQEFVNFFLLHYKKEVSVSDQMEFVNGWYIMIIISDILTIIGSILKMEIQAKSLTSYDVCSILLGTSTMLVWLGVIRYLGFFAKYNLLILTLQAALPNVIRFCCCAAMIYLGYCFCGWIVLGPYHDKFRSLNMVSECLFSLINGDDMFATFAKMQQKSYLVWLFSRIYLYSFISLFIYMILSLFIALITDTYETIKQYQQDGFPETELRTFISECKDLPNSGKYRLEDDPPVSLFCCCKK
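Test system: HEK293 cells stably carrying human TRPML3-YFP; Doses: single dose, 3 µM final nominal compound, 0.3% DMSO final; Schedule: dye loading 1 h 37 °C then 30 min ambient, 125 s read; Technique: Fluo-8 calcium fluorescence; Benchmarks: high control carbachol 87 µM, low control DMSO.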
OXTR ag = agonists of human oxytocin receptor; CHO-OTR cells, Fluo-8 calcium fluorescence; normalized: DMSO 0%, oxytocin 100%; activation, % at 3 µM; 320,000 tested, 0.32% active;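 active means activation above the mean of all tested compounds plus 3 SD, cutoff set per screening run, cut at about 20% in these data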;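 further: peak over basal fluorescence ratio from a 100 s FLIPR kinetic read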
TRPN1 ag = activates the zebrafish TRPN1 channel; 220,000 tested, 0.18% active; HEK293 zebrafish TRPN1-YFP, Fluo-8 calcium fluorescence; 100% = response to 87 µM carbachol; AID 1424; activation, % at 3 µM;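 active means activation above its plate's cutoff, the mean activation of test wells on that plate plus 3 SD, cut at about 19% in these data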
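System: zebrafish TRPN1-YFP in HEK293 cells / Dosing: 3 µM single point / Timing: dye loading 1 h at 37 °C, then 30 min room temperature / Signal: Fluo-8 calcium fluorescence, excitation 470-495 nm, emission 515-575 nm / Read-out basis: percent activation from peak over basal fluorescence ratio, control-normalized / Control set: high carbachol 87 µM, low DMSO alone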
Of the large screens only hits and unclear results are named; the others gave an inactive call. In the library only some 0.58% were active in any assay of this set; here they are far more common.

Cc1cc(C)nc(NS(=O)(=O)c2ccc(NC(=O)C3(c4ccc([N+](=O)[O-])cc4)CCCC3)cc2)n1	V1R ag counter 21.6, OXTR ag 21.9
O=C(O)c1ccc(N/N=C/C=C/c2ccc([N+](=O)[O-])o2)cc1	V1R ag counter 41, OXTR ag 29 (no result: TRPML3 ag, TRPN1 ag)
COc1cc(/C=C2/SC(=S)N(CC3CCCO3)C2=O)ccc1O (stereo not given)	V1R ag counter 31.7, TRPML3 ag 33.7, OXTR ag 47.8, TRPN1 ag 37.4
CN(C)C=Nc1c(Br)cc(Br)c2nonc12	V1R ag counter 84, OXTR ag 106
O=C(Nc1ccc(C(=O)NCCCN2CCN(c3ccc(F)cc3)CC2)cc1)C1=CSCCO1	V1R ag counter 26, OXTR ag 29 (no result: TRPML3 ag, TRPN1 ag)
N#Cc1c(Cl)nsc1NC(=O)c1ccccc1	TRPML3 ag 21, TRPN1 ag 30
Cc1ccc(O)c(NC(=S)NC(=O)Cc2ccc(Cl)cc2)c1	V1R ag counter 78.5, OXTR ag 73.3 (no result: TRPML3 ag, TRPN1 ag)
O=C(CN1C(=O)C2C3CC(C(Br)C3Br)C2C1=O)N1CCN(Cc2ccccc2)CC1 (stereo not given)	TRPN1 ag 26.8
Cc1ccc(SCC(=O)OCC(=O)N(C)CC(=O)Nc2ccc(F)cc2)cc1C	V1R ag counter 23.0, OXTR ag 23.7 (no result: TRPML3 ag, TRPN1 ag)
Cc1cccc(Cc2cnc(N3C(=N)SC(C)C3=O)s2)c1 (stereo not given)	none
COc1ccccc1C(=O)NNC(=S)NC(=O)c1sc2ccccc2c1Cl	V1R ag counter 34, OXTR ag 49
O=C(NCCCn1ccnc1)c1ccc(NS(=O)(=O)c2ccc(Cl)c(Cl)c2)cc1	none (no result: TRPML3 ag, TRPN1 ag)
Cc1ccc(C2C(C#N)=C(N)Oc3cc(N)ccc32)cc1 (stereo not given)	none (no result: TRPML3 ag, TRPN1 ag)
COc1ccc(S(=O)(=O)Nc2ccc(S(=O)(=O)N3CCCCC3)cc2)cc1	V1R ag counter 24, OXTR ag 21
Cc1nnsc1C(=O)N/N=C/c1ccc2ccccc2c1O	V1R ag counter 46.6, OXTR ag 67.3
CCCCCC(=O)NNC(=O)c1c(O)c2ccccc2n(CC)c1=O	none
CN(C)C=Nc1nonc1-c1ccccc1	none
Cc1ccc(C)c(N2C(=O)CN=C2Nc2ccccc2Cl)c1	none
O=C(NNc1ccc(C(F)(F)F)cc1[N+](=O)[O-])c1ccc(NS(=O)(=O)c2ccc(F)cc2)cc1	none
COCC(=O)Nc1cc(Cl)ccc1C	none
CCC(CC)NC(=O)c1nn(Cc2ccccc2)c(=O)c2ccccc12	none (no result: TRPML3 ag, TRPN1 ag)
COc1ccc(C2NCCc3c2[nH]c2ccccc32)cc1CN1CCc2cc(OC)c(OC)cc2C1C (stereo not given)	none (no result: OXTR potentiate, V1R ag counter, OXTR ag)
Cc1cccc(C(=O)NNC(=S)NC(=O)c2ccccc2)c1	V1R ag counter 107.7, OXTR ag 82.9 (no result: TRPML3 ag, TRPN1 ag)
CCN1C(=O)C(O)(CC(=O)c2cccc(-n3cccc3)c2)c2ccccc21 (stereo not given)	none
COc1cccc(-c2c(C(=O)N/N=C(\C)c3cccs3)nnn2-c2nonc2N)c1	V1R ag counter 59.9, OXTR ag 44.3 (no result: TRPML3 ag, TRPN1 ag)
CCc1ccc(-c2nc(CN3CCC(C(=O)N4CCN(c5ccccc5)CC4)CC3)c(C)o2)cc1	V1R ag counter 34, OXTR ag 29
CN1CCN(c2ccc(S(=O)(=O)N3CCCCC3)cc2NC(=O)Cc2ccc(Cl)cc2)CC1	V1R ag counter 26.2, OXTR ag 21.0
CS(=O)(=O)N(CC(=O)N/N=C/c1cc2c(cc1Br)OCO2)c1ccccc1Br	none
CN(C(=O)/C=C/c1ccccc1)C1CCS(=O)(=O)C1 (stereo not given)	none
CC12CCC(C(=O)N(CC(=O)O)C1=O)C2(C)C (stereo not given)	none
Cc1ccccc1-n1c(O)c(/C=C/C=Nc2ccccc2)c(=O)[nH]c1=O	V1R ag counter 30, OXTR ag 47
O=C(Nc1cccc(-n2cnnn2)c1)c1ccccc1Br	none (no result: TRPML3 ag, TRPN1 ag)
CCCCNc1cc(C)nc(NCc2ccccc2)n1	V1R ag counter 27, OXTR ag 30
O=C(NNC(=S)NC(=O)c1ccccc1)c1ccc([N+](=O)[O-])cc1	V1R ag counter 33.5, OXTR ag 34.3 (no result: TRPML3 ag, TRPN1 ag)
O=C(O)c1ccc(OCC(O)Cn2c3ccccc3c3ccccc32)cc1 (stereo not given)	V1R ag counter 43.6, OXTR ag 21.6
Cc1ccc(NC(=O)CC2Oc3ccc(C)cc3NC2=O)c(C)c1 (stereo not given)	none (no result: TRPML3 ag, TRPN1 ag)
CCCC(=O)NC(=S)Nc1ccc(S(=O)(=O)Nc2ccc(OCC)cc2)cc1	none
CC1=NN(c2ccccc2)C(=O)/C1=C\C=C1/N(C)c2ccccc2C1(C)C	V1R ag counter 42.9, OXTR ag 34.3
CCOC(=O)C1(Cc2ccc(OC)cc2)CCN(C(=O)CN2CCOC2=O)CC1	none
COc1ccc(/C=N\NC(=O)COc2ccc(C(C)(C)C)cc2)cc1Cn1nc(C)cc1C	none
O=C1CCCC2=C1C(c1ccc(Cl)cc1)n1c(s/c(=C\c3ccc4ccncc4c3)c1=O)=N2 (stereo not given)	none
COc1cc(-c2cc(=O)c3c(O)c(OC)c(OC)c(O)c3o2)ccc1O	none
Cc1ccc2c(CSc3nc4ccccc4c(=O)n3CCCO)cc(=O)oc2c1C	none
COc1cc(/C=N/N2C(=O)CSC2=S)cc(Br)c1O	TRPML3 ag 24.2, TRPN1 ag 40.7 (no result: OXTR potentiate, V1R ag counter, OXTR ag)
CCOc1cccc(-c2c(C(=O)N/N=C(\C)c3cccs3)nnn2-c2nonc2N)c1	V1R ag counter 35.9, OXTR ag 36.4 (no result: TRPML3 ag, TRPN1 ag)
COc1ccc(C(=O)NNC(=S)NC(=O)c2ccc(F)cc2)cc1Br	V1R ag counter 75.6, OXTR ag 68.0 (no result: TRPML3 ag, TRPN1 ag)
COc1cc(/C=C(\C#N)c2nc3c(s2)CCCC3)ccc1O	V1R ag counter 57, OXTR ag 60
CC1=CC(C)(C)N(C(=O)CSc2nnc(C)s2)c2ccc(C)cc21	none
Cn1c(=O)n(C)c2cc(/C=N/NC(=O)c3cc4cc(Br)ccc4o3)ccc21	none
Cc1cccc2sc(NNC(=O)c3ccc4c(c3)OCCO4)nc12	none
CC(Oc1ccc(C(=O)c2ccccc2)cc1)C(=O)Nc1ccc(S(N)(=O)=O)cc1 (stereo not given)	V1R ag counter 22, OXTR ag 33
COc1cc2c(cc1OC)C(c1ccccc1)NC(C)(C)C2 (stereo not given)	none (no result: TRPML3 ag, TRPN1 ag)
CCN1C(=O)c2cccc3c(N)ccc(c23)C1=O	V1R ag counter 104, OXTR ag 77 (no result: TRPML3 ag, TRPN1 ag)
CN(C)c1ccc(/C=C2\SC(=S)N(Nc3ncc(C(F)(F)F)cc3Cl)C2=O)cc1	V1R ag counter 91.6, OXTR ag 72.5
